Results published in ChEMBL document CHEMBL2331524, “Potent proteasome inhibitors derived from the unnatural cis-cyclopropane isomer of Belactosin A: synthesis, biological activity, and mode of action” (J Med Chem, 2013).
Each block holds one compound with its values, some of them ahead of it. The source made the active and inactive calls. The calls are words filed in the database; no cut-off is given here.

Key:
[1] = molecular target: T1, Proteasome Macropain subunit MB1 (Homo sapiens, UniProt P28074); assay: Inhibition of chymotrypsin-like activity of human 20S proteasome beta 5 subunit using Suc-LLVY-AMC as substrate after 60 mins by fluorescence assay
T1 sequence (P28074 whole entry): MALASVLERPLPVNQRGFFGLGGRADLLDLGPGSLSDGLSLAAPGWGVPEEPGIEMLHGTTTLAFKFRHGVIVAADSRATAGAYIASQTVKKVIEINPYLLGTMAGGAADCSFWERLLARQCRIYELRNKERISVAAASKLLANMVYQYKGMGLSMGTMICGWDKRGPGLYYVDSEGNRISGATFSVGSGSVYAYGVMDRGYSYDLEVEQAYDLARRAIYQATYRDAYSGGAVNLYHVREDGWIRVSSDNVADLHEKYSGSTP

[2] = molecular target: T2, Proteasome subunit beta type-8 (Homo sapiens) (UniProt P28062); assay: Inhibition of chymotrypsin-like activity of human 20S immunoproteasome beta 5 subunit using […] at 0.3 uM incubated for 5 mins prior to […] measured after 1 hr by ELISA
T2 sequence (whole entry): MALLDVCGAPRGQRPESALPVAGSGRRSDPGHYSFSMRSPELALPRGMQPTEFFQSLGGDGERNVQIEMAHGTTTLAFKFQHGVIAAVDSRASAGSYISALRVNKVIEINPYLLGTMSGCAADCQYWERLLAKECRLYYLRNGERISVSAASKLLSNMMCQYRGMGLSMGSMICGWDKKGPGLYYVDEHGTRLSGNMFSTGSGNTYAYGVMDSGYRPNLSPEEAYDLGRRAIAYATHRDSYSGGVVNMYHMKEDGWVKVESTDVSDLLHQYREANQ

[3] = molecular target: T3, Proteasome Macropain subunit MB1 (Homo sapiens) (UniProt P28074); assay: Inhibition of chymotrypsin-like activity of human constitutive 20S proteasome beta 5 subunit using […] at 0.3 uM incubated for 5 mins prior to […] measured after 1 hr by ELISA
T3 sequence (whole entry): T1 sequence (P28074 whole entry)

[4] = tested on: HCT-116; assay: Induction of apoptosis in human HCT116 cells assessed as induction of PARP cleavage by Western blotting analysis; assay type: functional, cell-based
Summary of the method: (§1)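 Cell extracts were immunoblotted for p53, read as a cellular marker of proteasome blockade, and for cleaved PARP, read as an apoptosis marker.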

[5] = tested on: HCT-116; assay: Inhibition of proteasome in human HCT116 cells assessed as accumulation of p53 by Western blotting analysis; assay type: cell-based; summary of the method: as §1
[6] = tested on: HCT-116; assay: Cell cycle arrest in human HCT116 cells assessed as accumulation at G2/M phase after 24 hrs by propidium iodide staining-based flow cytometric analysis; assay type: functional
[7] = tested on: HCT-116; assay: Cytotoxicity against human HCT116 cells after 72 hrs by CCK-8 assay; assay type: functional, cell-based; conditions: HCT-116, 72 h
[8] = molecular target: T3, Proteasome Macropain subunit MB1 (Homo sapiens); assay: Reversible inhibition of chymotrypsin-like activity of human 20S proteasome beta 5 subunit using Suc-LLVY-AMC as substrate incubated for 12 hrs prior to substrate addition followed by compound wash out measured after 1 hr by dialysis method
[9] = molecular target: T2, Proteasome subunit beta type-8 (Homo sapiens); assay: Inhibition of chymotrypsin-like activity of human 20S immunoproteasome beta 5 subunit using […] at 2.5 uM incubated for 5 mins prior to […] measured after 1 hr by ELISA
[10] = molecular target: T3, Proteasome Macropain subunit MB1 (Homo sapiens); conditions: 2.5 uM
[11] = Half life in TEAA buffer at pH 7.4 by HPLC analysis; assay type: physicochemical
Summary of the method: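 Compound incubated in 0.1 M triethylammonium acetate (TEAA) buffer, pH 7.4, at 37 °C. The time course was recorded by HPLC, and the half-life (t1/2) was determined from that time course.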

[12] = molecular target: T3, Proteasome Macropain subunit MB1 (Homo sapiens); assay: Irreversible inhibition of chymotrypsin-like activity of human 20S proteasome beta 5 subunit using Suc-LLVY-AMC as substrate incubated for 12 hrs prior to substrate addition followed by compound wash out measured after 1 hr by dialysis method

Structure (SMILES): COc1ccc(C[C@H](NC(=O)[C@H](C)NC(=O)CN2CCOCC2)C(=O)N[C@@H](Cc2ccccc2)C(=O)[C@]2(C)CO2)cc1
inhibition [2]: Active | inhibition [3]: Active

Structure (SMILES): CC[C@H](C)[C@@H]1C(=O)O[C@H]1C(=O)N[C@H]1C[C@H]1C[C@@H](Cc1ccc2ccccc2c1)NC(=O)[C@H](C)NC(=O)OCc1ccccc1
IC50 [1]: 200 nM

Structure (SMILES): C=C[C@H](C[C@@H]1C[C@@H]1NC(=O)[C@@H]1OC(=O)[C@H]1[C@@H](C)CC)NC(=O)C(C)C
IC50 [1]: 230 nM

Structure (SMILES): CC[C@H](C)[C@@H]1C(=O)O[C@H]1C(=O)N[C@H]1C[C@H]1C[C@@H](CCc1ccccc1)NC(=O)[C@H](C)NC(=O)OCc1ccccc1
inhibition [8]: Active | Activity [4]: Active | p53 accumulation (active/inactive) [5]: Active | Activity [6]: Active | IC50 [7]: 1820 nM | inhibition [2]: Active | inhibition [3]: Active | IC50 [1]: 5.7 nM

Structure (SMILES): CC[C@H](C)[C@@H]1C(=O)O[C@H]1C(=O)N[C@H]1C[C@H]1C[C@@H](Cc1cccc2ccccc12)NC(=O)[C@H](C)NC(=O)OCc1ccccc1
IC50 [1]: 130 nM

Structure (SMILES): CC[C@H](C)[C@@H]1C(=O)O[C@H]1C(=O)N[C@H]1C[C@H]1C[C@H](NC(=O)[C@H](C)N)C(=O)O [BELACTOSIN A]
inhibition [2]: Active | inhibition [3]: Active | IC50 [1]: 1440 nM

Structure (SMILES): CC(=O)N[C@@H](CSC(=O)[C@]1([C@@H](O)C(C)C)NC(=O)[C@H](C)[C@@H]1O)C(=O)O
inhibition [9]: Active | inhibition [10]: Active

Structure (SMILES): CC(C)C[C@H](NC(=O)[C@H](Cc1ccccc1)NC(=O)c1cnccn1)B(O)O [BORTEZOMIB]
inhibition [8]: Active | Activity [4]: Active | p53 accumulation (active/inactive) [5]: Active | Activity [6]: Active | IC50 [7]: 10 nM

Structure (SMILES): C[C@@]12OC(=O)[C@]1([C@@H](O)[C@@H]1C=CCCC1)NC(=O)[C@@H]2CCCl [MARIZOMIB]
half-life [11]: 56 min

Structure (SMILES): C=C[C@H](C[C@@H]1C[C@@H]1NC(=O)[C@@H]1OC(=O)[C@H]1[C@@H](C)CC)NC(=O)[C@H](C)N
IC50 [1]: 300 nM

Structure (SMILES): C=C[C@H](C[C@@H]1C[C@@H]1NC(=O)[C@@H]1OC(=O)[C@H]1[C@@H](C)CC)NC(=O)c1ccccc1
IC50 [1]: 130 nM

Structure (SMILES): C=C[C@H](C[C@@H]1C[C@@H]1NC(=O)[C@@H]1OC(=O)[C@H]1[C@@H](C)CC)NC(=O)[C@H](C)NC(C)=O
IC50 [1]: 230 nM

Structure (SMILES): CC(C)[C@H](O)[C@@]12NC(=O)[C@H](C)[C@@H]1OC2=O [OMURALIDE]
half-life [11]: 13 min

Structure (SMILES): CC(C)C[C@H](NC(=O)[C@H](CCc1ccccc1)NC(=O)CN1CCOCC1)C(=O)N[C@@H](Cc1ccccc1)C(=O)N[C@@H](CC(C)C)C(=O)[C@@]1(C)CO1
inhibition [12]: Active

Structure (SMILES): C=C[C@H](C[C@@H]1C[C@@H]1NC(=O)[C@@H]1OC(=O)[C@H]1[C@@H](C)CC)NC(=O)C(C)(C)C
IC50 [1]: 210 nM

Structure (SMILES): CC[C@H](C)[C@@H]1C(=O)O[C@H]1C(=O)N[C@H]1C[C@H]1C[C@@H](CCc1ccccc1)NC(=O)[C@H](C)N
half-life [11]: 600 min

The remaining compounds from weak to strong by IC50 [1], led by results:

IC50 [1]: 90 nM
Structure (SMILES): CC[C@H](C)[C@@H]1C(=O)O[C@H]1C(=O)N[C@H]1C[C@H]1C[C@H](NC(=O)[C@H](C)NC(=O)OCc1ccccc1)c1ccccc1

IC50 [1]: 79 nM
Structure (SMILES): C=C[C@H](C[C@@H]1C[C@@H]1NC(=O)[C@@H]1OC(=O)[C@H]1[C@@H](C)CC)NC(=O)[C@H](C)NC(=O)c1ccccc1

IC50 [1]: 77 nM
Structure (SMILES): C=C[C@H](C[C@@H]1C[C@@H]1NC(=O)[C@@H]1OC(=O)[C@H]1[C@@H](C)CC)NC(=O)[C@H](C)NC(=O)OC(C)(C)C

IC50 [1]: 63 nM
Structure (SMILES): CC[C@H](C)[C@@H]1C(=O)O[C@H]1C(=O)N[C@H]1C[C@H]1C[C@@H](CCc1cccc2ccccc12)NC(=O)[C@H](C)NC(=O)OCc1ccccc1

IC50 [1]: 60 nM
Structure (SMILES): C=C[C@H](C[C@@H]1C[C@@H]1NC(=O)[C@@H]1OC(=O)[C@H]1[C@@H](C)CC)NC(=O)c1ccc2ccccc2c1
Activity [4]: Active | p53 accumulation (active/inactive) [5]: Active | Activity [6]: Active | IC50 [7]: 11200 nM

IC50 [1]: 57 nM
Structure (SMILES): C=C[C@H](C[C@@H]1C[C@@H]1NC(=O)[C@@H]1OC(=O)[C@H]1[C@@H](C)CC)NC(=O)[C@@H](C)NC(=O)OCc1ccccc1

IC50 [1]: 49 nM
Structure (SMILES): C=C[C@H](C[C@@H]1C[C@@H]1NC(=O)[C@@H]1OC(=O)[C@H]1[C@@H](C)CC)NC(=O)[C@H](C)NC(=O)OCc1ccccc1
Activity [6]: Active | IC50 [7]: 910 nM

IC50 [1]: 47 nM
Structure (SMILES): C=C[C@H](C[C@@H]1C[C@@H]1NC(=O)[C@@H]1OC(=O)[C@H]1[C@@H](C)CC)NC(=O)[C@H](CC(C)C)NC(=O)OCc1ccccc1

IC50 [1]: 41 nM
Structure (SMILES): C=C[C@H](C[C@@H]1C[C@@H]1NC(=O)[C@@H]1OC(=O)[C@H]1[C@@H](C)CC)NC(=O)CNC(=O)OCc1ccccc1

IC50 [1]: 38 nM
Structure (SMILES): CC[C@H](C[C@@H]1C[C@@H]1NC(=O)[C@@H]1OC(=O)[C@H]1[C@@H](C)CC)NC(=O)[C@H](C)NC(=O)OCc1ccccc1

IC50 [1]: 35 nM
Structure (SMILES): CC[C@H](C)[C@@H]1C(=O)O[C@H]1C(=O)N[C@H]1C[C@H]1C[C@@H](CCCc1ccccc1)NC(=O)[C@H](C)NC(=O)OCc1ccccc1

IC50 [1]: 33 nM
Structure (SMILES): CC[C@H](C)[C@@H]1C(=O)O[C@H]1C(=O)N[C@H]1C[C@H]1C[C@@H](CCc1ccccc1)NC(=O)c1ccc2ccccc2c1

IC50 [1]: 30 nM
Structure (SMILES): C=C[C@H](C[C@@H]1C[C@@H]1NC(=O)[C@@H]1OC(=O)[C@H]1[C@@H](C)CC)NC(=O)[C@H](Cc1ccccc1)NC(=O)OCc1ccccc1
Activity [4]: Active | p53 accumulation (active/inactive) [5]: Active | Activity [6]: Active | IC50 [7]: 4160 nM

IC50 [1]: 29 nM
Structure (SMILES): CC[C@H](C)[C@@H]1C(=O)O[C@H]1C(=O)N[C@H]1C[C@H]1C[C@@H](CCc1ccc2ccccc2c1)NC(=O)[C@H](C)NC(=O)OCc1ccccc1

IC50 [1]: 28 nM
Structure (SMILES): C=C[C@H](C[C@@H]1C[C@@H]1NC(=O)[C@@H]1OC(=O)[C@H]1[C@@H](C)CC)NC(=O)[C@H](Cc1c[nH]c2ccccc12)NC(=O)OCc1ccccc1

IC50 [1]: 25 nM
Structure (SMILES): C=C[C@H](C[C@@H]1C[C@@H]1NC(=O)[C@@H]1OC(=O)[C@H]1[C@@H](C)CC)NC(=O)[C@H](C)NC(=O)c1ccc2ccccc2c1
Activity [4]: Active | p53 accumulation (active/inactive) [5]: Active | Activity [6]: Active | IC50 [7]: 2610 nM

IC50 [1]: 14 nM
Structure (SMILES): CC[C@H](C)[C@@H]1C(=O)O[C@H]1C(=O)N[C@H]1C[C@H]1C[C@@H](Cc1ccccc1)NC(=O)[C@H](C)NC(=O)OCc1ccccc1

IC50 [1]: 10 nM
Structure (SMILES): CC[C@H](C)[C@@H]1C(=O)O[C@H]1C(=O)N[C@H]1C[C@H]1C[C@@H](CCc1ccccc1)NC(=O)[C@H](C)NC(=O)c1ccc2ccccc2c1
Activity [4]: Active | p53 accumulation (active/inactive) [5]: Active | Activity [6]: Active | IC50 [7]: 790 nM
